# Source: the array DNA melting data of Ke et al. (doi:10.1101/2024.01.08.574731)
# Assays:
# [1] = folding enthalpy; higher = less favourable; fluorescence melt of hairpins on a sequencing array, two-state fit; settings: sodium 0.088 M
# Outline: (§1)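 To match UV melts, fitted temperatures were raised by 9.35 °C. These fits were bootstrapped two-state models that gave melting temperature and folding enthalpy, combined by inverse variance over four replicates. The input was normalised Cy3 fluorescence of library hairpins with annealed Cy3 and quencher oligos on a sequenced MiSeq flow cell, imaged in 50 mM Na-HEPES pH 8.0, 25 mM NaCl in 2.5 °C steps up to 60 °C.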
# [2] = melting temperature; fluorescence melt of hairpins on a sequencing array, two-state fit, raised by 9.35 °C to match UV melts; settings: sodium 0.088 M
# Outline: as §1
Sequence,folding enthalpy [1] [kcal/mol],Tm [2] [°C]
GGTCCTGGAAACAGGACC (((((((....))))))),-30.9,69.3
GGGGTGGGAAACCGCCCC ((((.((....)).)))),-38.1,65.9
GATCCTGATTAGGATC ((((((....)))))),-40.4,51.3
GTCTCTGGAAACAGGGAC (((.(((....))).))),-27.4,48.9
GTAGGCCGAAAGGCATAC (((.(((....))).))),-33.2,61.9
GATCGAGGAAACTTGATC ((((.((....)).)))),-28.7,44.3
GATCCAACACTGGATC ((((((....)))))),-43,48.1
GCACGGGGAAACTCGTGC (((((.(....).))))),-45.9,60.5
GTACCCGAAAGGGGTAC ((((((....))).))),-27.8,59.2
GTACTCGAAAGAGTAC ((((((....)))))),-36.2,61
GGTAGACGAAAGTCGACC (((.(((....))).))),-39.1,58.1
GGCATCGAAAGATCAGCC ((((((....)))..))),-25,39.2
GCGAGGCGAAAGCCCTGC ((..(((....)))..)),-11.9,57.6
GTCCTGTCGAAAGACGAC (((..(((....)))))),-11.2,34.1
GGCCAAGGAAACCTGGCC (((((.(....).))))),-42.3,57.3
GTCAAAGGAAACTTCGAC (((.(((....))).))),-19.4,31.1
GTCACTGGAAACAATGAC ((((.((....)).)))),-21.6,35
GAATGGGGAAACCCACTC ((.((((....)))).)),-13.1,30
GACCGCGGAAACGCGGCC (.(((((....))))).),-10.1,52.5
GCGTTGCGAAAGCCAGGC ((.(.((....)).).)),-16.9,40.3
GATCCTACAAAGGATC ((((((....)))))),-36.3,49.5
GATCGTTCCTACGATC ((((((....)))))),-41.9,56.7
GCTGCGACGAAAGTCAGC (((..(((....)))))),-13.4,51.4

Sequence,folding enthalpy [1] [kcal/mol],Tm [2] [°C]
GGTCTGGGAAACTAGGCC ((.((.(....).)).)),-33.4,41.2
GCCAAAGGAAACTTCGGC (((.(((....))).))),-24,39.6
CGCGGGCGGAAACGCGCG (((..(((....)))))),-14.9,65.4
GCTATGCGAAAGCAATGC ((..(((....)))..)),-16.5,47.7
GCATGGCGAAAGCTATGC ((((.((....)).)))),-37.9,66.6
GATCTTATTCAAGATC ((((((....)))))),-31.7,43.5
GCGCACCGAAAGGTTCGC (((.(((....))).))),-40.3,61.4
GGCTTGGGAAACCAGGCC (((.(((....))).))),-49,56.1
GTAAACGAAAGTTGTTAC ((((((....)))..))),-10.1,23.7
GGCTACGAAAGTATTGCC ((((((....)))..))),-20.1,44.1
GTTTCCGAAAGGATAAAC ((((((....)))..))),-15.8,29.7
GATCCGCACTCGGATC ((((((....)))))),-41,56.5
GGCGTGGGAAACTGCGCC ((((..(....)..)))),-52.5,55.7
GAACCCGGAAACGAGTTC ((((.((....)).)))),-27.2,40.8
GGCTGGGCGAAAGCCGCC (((..(((....)))))),-19.6,58.4
GATCAGGTTTCTGATC ((((((....)))))),-46.7,51.8
TTTTCGAAAGAAAA (((((....))))),-15.1,37.8
GTGCTGGCGAAAGCCCAC (((..(((....)))))),-10.3,49.3
TGGGTGAAAACCCA (((((....))))),-18.8,53.5
CCGTTGAAAAACGG (((((....))))),-19.9,54.3
GCTACGCGAAAGCATGGC ((.(.((....)).).)),-19.7,37
GCTGGGCGAAAGCCCCGC ((.((((....)))).)),-16.1,58.5
GATCAGCCCGCTGATC ((((((....)))))),-47.1,58.3

Sequence,folding enthalpy [1] [kcal/mol],Tm [2] [°C]
GCACTGGGAAACCGGTGC ((((.((....)).)))),-44.1,59.6
TTGCAGAAATGCAA (((((....))))),-20.8,42.3
GATCAAAGGTTGATC ((((((...)))))),-27.2,40
GATCTTATCCAAGATC ((((((....)))))),-31.6,42.6
GTTCTGCGAAAGCACAAC (((.(((....))).))),-12.6,33.3
GATCATTATATGATC ((((((...)))))),-40.2,48.8
GTCGTCGAAAGACCTGAC ((((((....)))..))),-14.7,31.7
GTTCATGGAAACATGAAC (((((((....))))))),-49.9,58.2
GGGAATCCGAAAGGACCC (((..(((....)))))),-18.1,38.1
GATACCCCGAAAGGGATC (((..(((....)))))),-12.4,33.3
GATCGGGGTTCCGATC ((((((....)))))),-36.9,59
GATCCGCTGACGGATC ((((((....)))))),-38,60.7
GATCTGTCAACAGATC ((((((....)))))),-39.1,51.6
GATCCGATGTCGGATC ((((((....)))))),-37.6,61.6
GTTATTCGAAAGAACAAC (((.(((....))).))),-20.6,30.5
GCGCGTGGAAACATGCGC ((((.((....)).)))),-40.2,67.9
GTTCTCACGAAAGTGAAC (((..(((....)))))),-10.9,31.6
GATGTAGGAAACTATATC (((.(((....))).))),-28.5,33.1
GATCTCTTTGGAGATC ((((((....)))))),-44.5,55.1
CGTTGCGGAAACGCGACG (((.(((....))).))),-30.5,67.4
GCTGGCGGAAACGTCAGC ((((.((....)).)))),-43.2,61.2
GGAGACGAAAGTCGATCC ((((((....)))..))),-13,44
GTGGAAGGAAACTTTCGC (.(.(((....))).).),-20,30
